B1: Osa-1-4 twister ribozyme (parent)
chain: CCGCCUAACACUGCCAAUGCCGGUCCCAAGCCCGGAUAAAAGUGGAGGGGGCGG

Variants of B1 are the subject of this data set. As to the kind of experiment: self-cleavage, relative activity (ratio to wild type); higher = more cleavage; co-transcriptional. The gist of the method: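 In vitro transcription at 37 °C for 2 h allowed the twister ribozyme to cleave itself as it was made. Its 54-nucleotide Oryza sativa template had been synthesised with 97 % wild-type base and 1 % of each other base at the 48 positions downstream of the cleavage site. A template-switching oligonucleotide was used for reverse transcription, followed by PCR amplification and deep sequencing. Whether reads carried upstream sequence set the cleavage status, and relative activity is the fraction cleaved normalised to wild type.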
Turning to A41C C26G, the self-cleavage amounted to 0.09.

A41C C26A: the self-cleavage is 0.06.

For the variant A41C U24C, the self-cleavage stood at 0.1.

A41C U24A: the self-cleavage stood at 0.13.

For A41C U24G, the self-cleavage was 0.03.

On to A41C G50C, for which the self-cleavage is 0.93.

Turning to A41C G50U, the self-cleavage amounted to 1.

On to A41C G50A, for which the self-cleavage was 0.37.

Turning to A40U G19C, the self-cleavage is 0.04.

Consider A40U G19U, for which the self-cleavage worked out at 0.08.

For the variant A40U G19A, the self-cleavage is 0.17.

With A41G C27U, the self-cleavage was found to be 0.09.

Regarding A41G C27A, the self-cleavage is 0.09.

With A41G C27G, the self-cleavage was found to be 0.04.

On to A41C U12A, for which the self-cleavage worked out at 0.97.

On to A41C U12C, for which the self-cleavage amounted to 0.55.

Turning to A41C U12G, the self-cleavage stood at 0.8.

On to A41C U18A, for which the self-cleavage came out at 0.92.

A41C U18C: the self-cleavage was 0.8.

With A41C U18G, the self-cleavage is 0.85.

A41C C31U: the self-cleavage is 0.8.

Consider A41C C31G, for which the self-cleavage was 0.09.

For A41C C31A, the self-cleavage worked out at 0.04.

Consider A41G G44C, for which the self-cleavage is 0.39.

Take A41G G44A: the self-cleavage came to 0.14.

On to A41G G44U, for which the self-cleavage was 0.31.

With A41G G53U, the self-cleavage was 0.25.

For A41G G53A, the self-cleavage was 0.61.

Consider A41G G53C, for which the self-cleavage was determined as 0.08.

For A41C G48C, the self-cleavage stood at 0.1.

In the case of A41C G48U, the self-cleavage turned out to be 0.07.

In the case of A41C G48A, the self-cleavage came out at 0.08.

As to A40U G47C, the self-cleavage came out at 0.06.

Consider A40U G47U, for which the self-cleavage came out at 0.09.

Regarding A40U G47A, the self-cleavage stood at 0.09.

For A41G C33U, the self-cleavage is 0.12.

In the case of A41G C33G, the self-cleavage turned out to be 0.1.

Regarding A41G C33A, the self-cleavage was determined as 0.07.

On to A41G G19A, for which the self-cleavage amounted to 0.17.

For A41G G19C, the self-cleavage stood at 0.08.

On to A41G G19U, for which the self-cleavage stood at 0.09.

A41G G51U: the self-cleavage came to 0.12.

Regarding A41G G51C, the self-cleavage was 0.09.

For A41G G51A, the self-cleavage was found to be 0.41.

For A41G U24A, the self-cleavage was found to be 0.07.

Regarding A41G U24C, the self-cleavage stood at 0.07.

Take A41G U24G: the self-cleavage is 0.04.

Regarding A40U G35U, the self-cleavage was determined as 0.41.

With A40U G35A, the self-cleavage amounted to 0.58.

Consider A40U G35C, for which the self-cleavage worked out at 0.09.

With A40U G30C, the self-cleavage is 0.04.

On to A40U G30U, for which the self-cleavage was 0.03.

Take A40U G30A: the self-cleavage came to 0.03.

Turning to A41G C15G, the self-cleavage was 0.28.

Take A41G C15U: the self-cleavage was 0.22.

For A41G C15A, the self-cleavage was determined as 0.18.

As for A41G C52G, the self-cleavage turned out to be 0.84.

Turning to A41G C52U, the self-cleavage came out at 0.88.

A41G C52A: the self-cleavage was 0.84.

With A40U G45U, the self-cleavage came to 0.07.

For the variant A40U G45C, the self-cleavage came to 0.06.

Turning to A40U G45A, the self-cleavage came to 0.07.

Regarding A40U U12G, the self-cleavage turned out to be 0.36.

For the variant A40U U12C, the self-cleavage worked out at 0.19.

In the case of A40U U12A, the self-cleavage amounted to 1.

As to A40U G13C, the self-cleavage was 0.02.

A40U G13A: the self-cleavage worked out at 0.06.

A40U G13U: the self-cleavage came to 0.01.

Turning to A41G G54A, the self-cleavage was 0.81.

Turning to A41G G54C, the self-cleavage was determined as 0.8.

For A41G G54U, the self-cleavage was 0.82.

In the case of A41G U43G, the self-cleavage came out at 0.16.

With A41G U43A, the self-cleavage came out at 0.21.

On to A41G U43C, for which the self-cleavage was 0.13.

For A40U U37C, the self-cleavage was found to be 0.77.

As to A40U U37A, the self-cleavage was determined as 0.87.

As to A40U U37G, the self-cleavage amounted to 0.94.

As for A40U G34U, the self-cleavage stood at 0.18.

On to A40U G34A, for which the self-cleavage came out at 0.23.

Regarding A40U G34C, the self-cleavage is 0.15.

For A41C G51U, the self-cleavage stood at 0.16.

Take A41C G51C: the self-cleavage came out at 0.07.

On to A41C G51A, for which the self-cleavage was 0.28.

A40U U18G: the self-cleavage is 0.64.

Regarding A40U U18A, the self-cleavage is 0.77.

In the case of A40U U18C, the self-cleavage stood at 0.71.

Turning to A41G C25A, the self-cleavage was 0.07.

Consider A41G C25G, for which the self-cleavage worked out at 0.06.

As to A41G C25U, the self-cleavage is 0.16.

Turning to A41G G34U, the self-cleavage amounted to 0.18.

Turning to A41G G34A, the self-cleavage worked out at 0.41.

For the variant A41G G34C, the self-cleavage stood at 0.16.

On to A41G G13C, for which the self-cleavage is 0.03.

Turning to A41G G13A, the self-cleavage was found to be 0.06.

Take A41G G13U: the self-cleavage is 0.04.

As for A41C C32G, the self-cleavage came to 0.11.

With A41C C32U, the self-cleavage was determined as 0.09.

Regarding A41C C32A, the self-cleavage is 0.08.

In the case of A41C C14G, the self-cleavage was 0.15.

For the variant A41C C14A, the self-cleavage turned out to be 0.07.

As for A41C C14U, the self-cleavage was found to be 0.22.

For the variant A41C A7C, the self-cleavage was 0.05.

As to A41C A7U, the self-cleavage was 0.09.

Turning to A41C A7G, the self-cleavage stood at 0.18.

As to A40U U24A, the self-cleavage was 0.06.

In the case of A40U U24G, the self-cleavage worked out at 0.03.

As to A40U U24C, the self-cleavage stood at 0.09.

Regarding A41G U37C, the self-cleavage turned out to be 0.59.

Take A41G U37A: the self-cleavage came to 0.86.

A41G U37G: the self-cleavage came to 0.87.

For A40U U43C, the self-cleavage stood at 0.13.

On to A40U U43A, for which the self-cleavage came to 0.18.

As for A40U U43G, the self-cleavage was determined as 0.1.

A41G G42A: the self-cleavage was 0.72.

In the case of A41G G42U, the self-cleavage came out at 0.44.

In the case of A41G G42C, the self-cleavage is 0.37.

A41G C14U: the self-cleavage stood at 0.24.

In the case of A41G C14A, the self-cleavage was 0.07.

Turning to A41G C14G, the self-cleavage worked out at 0.14.

Take A40U G53A: the self-cleavage turned out to be 0.19.

For A40U G53U, the self-cleavage stood at 0.11.

Consider A40U G53C, for which the self-cleavage worked out at 0.06.

As for A40U C27U, the self-cleavage was found to be 0.1.

In the case of A40U C27G, the self-cleavage is 0.06.

Turning to A40U C27A, the self-cleavage worked out at 0.09.

As to A41G A8C, the self-cleavage stood at 0.09.

Turning to A41G A8G, the self-cleavage stood at 0.19.

With A41G A8U, the self-cleavage was 0.1.

Take A41C G42U: the self-cleavage is 0.11.

As to A41C G42C, the self-cleavage stood at 0.12.

As to A41C G42A, the self-cleavage was found to be 0.19.

On to A40U C26G, for which the self-cleavage was 0.08.

Take A40U C26A: the self-cleavage was 0.05.

Take A40U C26U: the self-cleavage worked out at 0.14.

In the case of A40U C20G, the self-cleavage came to 0.07.

A40U C20A: the self-cleavage is 0.64.

Consider A40U C20U, for which the self-cleavage stood at 0.81.

A41C G44U: the self-cleavage is 0.9.

Regarding A41C G44A, the self-cleavage turned out to be 0.81.

With A41C G44C, the self-cleavage stood at 0.97.

For A41C G54C, the self-cleavage was found to be 0.85.

With A41C G54A, the self-cleavage amounted to 0.92.

On to A41C G54U, for which the self-cleavage was determined as 0.89.

A40U C15A: the self-cleavage was 0.11.

As for A40U C15U, the self-cleavage stood at 0.1.

Turning to A40U C15G, the self-cleavage came to 0.11.

As for A41C G47A, the self-cleavage is 0.17.

With A41C G47C, the self-cleavage is 0.09.

Regarding A41C G47U, the self-cleavage turned out to be 0.2.

Turning to A41C G23U, the self-cleavage came out at 0.06.

As for A41C G23A, the self-cleavage stood at 0.29.

In the case of A41C G23C, the self-cleavage amounted to 0.06.

Consider A41G G35U, for which the self-cleavage is 0.51.

On to A41G G35A, for which the self-cleavage was 0.57.

Take A41G G35C: the self-cleavage was found to be 0.15.

As to A41C G13A, the self-cleavage was 0.08.

In the case of A41C G13C, the self-cleavage worked out at 0.02.

A41C G13U: the self-cleavage was 0.04.

Take A41G G48U: the self-cleavage stood at 0.05.

As for A41G G48A, the self-cleavage was 0.08.

Consider A41G G48C, for which the self-cleavage is 0.08.

A40U C32U: the self-cleavage stood at 0.08.

As to A40U C32A, the self-cleavage was found to be 0.07.

In the case of A40U C32G, the self-cleavage came out at 0.07.

In the case of A40U C25A, the self-cleavage worked out at 0.06.

Consider A40U C25U, for which the self-cleavage amounted to 0.13.

Regarding A40U C25G, the self-cleavage was determined as 0.05.
